Compound activity as filed in PubChem BioAssay.
The list is not random: actives were taken first. Their share in the collection is about 9.4%.
Beta cell apopt – beta cell apoptosis inhibition. INS-1E cytokine-induced death, ATP luminescence, 48 h; percent of positive-control rescue, neutral wells zero. protection from apoptosis, % (concentration not given with the values). actives 0.8% (n = 300,000);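 active = Every replicate reaches about 75%, or at least half do and their mean reaches it too, limit read from the data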;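 also: 0% = cytokine-treated negative control wells and 100% = positive control rescue; higher means more ATP so stronger rescue from cytokine killing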
CSC inhib – cancer stem cell inhibition | cancer stem cell-like cells viability, luminescence | inhibition, % at 7.5 µM | actives 1.1% (n = 300,000) | AID 2717; in the data active = inhibition above about 75%; tested in HMLE shEcad cells
Mdm2-MdmX inh – human Mdm2/MdmX binding inhibition. O15151+Q00987. SaOS-2 split-luciferase Mdm2/MdmX complementation, luminescence. actives 3% (n = 330,000). inhibition, % at 8 µM;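 active = inhibition of at least 50% at 8 µM in the primary screen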
Target sequence (O15151 whole entry, looked up): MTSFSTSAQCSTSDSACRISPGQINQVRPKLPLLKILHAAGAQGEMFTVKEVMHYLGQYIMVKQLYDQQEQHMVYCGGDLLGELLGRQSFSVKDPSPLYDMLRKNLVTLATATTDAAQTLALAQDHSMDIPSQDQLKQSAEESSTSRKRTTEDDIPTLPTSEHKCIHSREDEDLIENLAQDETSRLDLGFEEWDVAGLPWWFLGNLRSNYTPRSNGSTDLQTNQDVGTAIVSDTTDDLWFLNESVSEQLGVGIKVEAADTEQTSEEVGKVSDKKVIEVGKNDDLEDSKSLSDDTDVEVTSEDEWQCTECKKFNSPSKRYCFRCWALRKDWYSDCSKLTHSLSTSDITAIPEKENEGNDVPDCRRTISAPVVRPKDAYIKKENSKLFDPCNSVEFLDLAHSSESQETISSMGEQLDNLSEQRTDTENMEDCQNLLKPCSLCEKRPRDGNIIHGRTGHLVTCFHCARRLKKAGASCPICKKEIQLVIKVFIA
Target sequence (Q00987 whole entry, looked up): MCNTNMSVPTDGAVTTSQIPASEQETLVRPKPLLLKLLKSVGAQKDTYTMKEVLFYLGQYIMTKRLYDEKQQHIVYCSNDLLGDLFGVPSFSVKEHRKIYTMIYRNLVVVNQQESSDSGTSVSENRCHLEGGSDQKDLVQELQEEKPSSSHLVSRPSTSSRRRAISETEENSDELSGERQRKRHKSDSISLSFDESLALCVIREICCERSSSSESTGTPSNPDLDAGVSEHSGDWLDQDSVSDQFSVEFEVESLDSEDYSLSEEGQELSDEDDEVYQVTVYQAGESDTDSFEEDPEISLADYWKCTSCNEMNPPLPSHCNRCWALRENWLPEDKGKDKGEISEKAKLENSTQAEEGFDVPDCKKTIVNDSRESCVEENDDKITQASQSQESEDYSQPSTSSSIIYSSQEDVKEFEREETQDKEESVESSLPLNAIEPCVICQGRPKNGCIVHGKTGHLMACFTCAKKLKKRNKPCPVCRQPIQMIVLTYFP
Lmaj promast – inhibitors of Leishmania major promastigote growth; Leishmania major promastigotes, resazurin fluorescence viability; inhibition, % at 10 µM; actives 9% (n = 200,000); AID 1063; in the data active = inhibition above about 50%;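 also: promastigotes grown with compound for 44 hours at 28 °C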
SKKanGAS inh – inhibitors of SKKanGAS S. pyogenes growth in kanamycin (SK-promoter or general growth effect); BacTiter-Glo, 6 h; inhibition, % at 7.5 µM; actives 1.3% (n = 300,000); AID 1662;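 active = mean replicate score, as percent of positive control median, at least 50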;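 also: strain carries kanamycin resistance gene driven by streptokinase promoter and grows in 40 µg/ml kanamycin; loss of luminescence reflects streptokinase promoter inhibition or plain growth inhibition; 0% = median of DMSO wells and 100% = positive control at its reference dose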
T cruzi inh – T. cruzi replication inhibition; T. cruzi beta-gal in NIH3T3, luminescence, 90 h; inhibition, % (test concentration not listed); actives 1.4% (n = 300,000);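 active = mean inhibition across valid replicates above about 55%, limit read from the data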;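 also: signal also drops with host cell toxicity which is not excluded here; 0% = plate median of DMSO wells and 100% = zero luminescence signal; higher percent means less beta-gal luminescence so fewer parasites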
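compound dosing = single 50 nL compound addition per well in DMSO | material = NIH/3T3 host cells with β-galactosidase reporter T. cruzi | input = 5,000 host fibroblasts per well | timing = ≥90 h infection period, 3 h prior cell attachment | read-out basis = percent inhibition of parasite-derived β-gal signal | detection = GalScreen β-gal luminescence, detergent lysis, 60 min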
L major 1uM – blocks Leishmania major promastigote growth at 1 uM, repeat screen; shares compounds with Lmaj promast; L. major promastigote growth, resazurin fluorescence, 48 h; inhibition, % at 1 µM; actives 13% (n = 1,100);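 active = inhibition above about 50% in both repeat tests, limit read from the data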
Active calls of the source: *.

Screening O=S(=O)(/N=C(/Nc1ccc(F)c(F)c1F)c1ccccc1)c1ccccc1 returned Beta cell apopt -3, Mdm2-MdmX inh -6, Lmaj promast 89*, SKKanGAS inh 2, T cruzi inh -15 and L major 1uM -12.
For Cc1ccc(NCC(=O)N/N=C\C(Br)=C\c2ccccc2)cc1 the results were Beta cell apopt 7, CSC inhib 40, Mdm2-MdmX inh 3, Lmaj promast 68*, SKKanGAS inh 17, T cruzi inh 49 and L major 1uM 2.
NC(=O)C1CCN(C(=O)c2ccc(Cl)c(S(=O)(=O)N3CCCCCC3)c2)CC1 was read as Beta cell apopt 0, CSC inhib 2 and Mdm2-MdmX inh 1.
For CN1CCCN(C2C3CC4CC(C3)CC2C4)CC1 (stereo not given) the results were Beta cell apopt -4, CSC inhib 46, Mdm2-MdmX inh -9, Lmaj promast 52*, SKKanGAS inh 2, T cruzi inh 14 and L major 1uM -12.
C=CC[n+]1c(-c2ccc(OC)c(OC)c2)csc1NNC(=O)Nc1ccccc1 was read as Mdm2-MdmX inh 13, Lmaj promast 100*, SKKanGAS inh 13, T cruzi inh 17 and L major 1uM 47.
`Cn1cccc1C1Nc2ccccc2NC2=C1C(=O)CC(C)(C)C2` (stereo not given) gave Beta cell apopt -7, CSC inhib -3, Mdm2-MdmX inh 6, Lmaj promast 91*, SKKanGAS inh 6, T cruzi inh 3 and L major 1uM -10.
Cc1ccc2cc(CCl)c(Cl)nc2c1 was read as Beta cell apopt -3, CSC inhib 3, Mdm2-MdmX inh 20, SKKanGAS inh -6 and T cruzi inh -6.
Cc1ccc(CNc2ccc(N3CCOCC3)cc2)cc1 was read as Beta cell apopt 6, CSC inhib -14, Mdm2-MdmX inh -47, SKKanGAS inh 2 and T cruzi inh 11.
`CC(C)n1c(SCC(=O)N2c3ccccc3CCc3ccccc32)nc2c1c(=O)n(C)c(=O)n2C` gave Lmaj promast 5.
Screening CCOC(=O)C(=NCCCN(C)C)NNc1cc(C(F)(F)F)ccc1Cl returned Beta cell apopt 1, CSC inhib 1, Mdm2-MdmX inh -19, Lmaj promast 14, SKKanGAS inh 3 and T cruzi inh -6.
Screening O=S(=O)(CCN(CCS(=O)(=O)C(F)(F)F)CC1CCCO1)C(F)(F)F (stereo not given) returned Beta cell apopt -7, CSC inhib 11, Mdm2-MdmX inh 21, Lmaj promast 100*, SKKanGAS inh 4, T cruzi inh -3 and L major 1uM 8.
`CNC(=O)COc1cccc(C(=O)NCc2ccccc2)c1` gave Beta cell apopt 4, CSC inhib 2, Mdm2-MdmX inh -14, Lmaj promast -4, SKKanGAS inh -6 and T cruzi inh -4.
`CN(Cc1ccccc1)C(=O)CSc1nc2ccccc2c(=O)n1Cc1ccco1` gave Beta cell apopt -2, CSC inhib -4, Mdm2-MdmX inh 30, Lmaj promast 45, SKKanGAS inh -1 and T cruzi inh 42.
CCc1ccc(C(=O)NCc2cnn(C)c2)s1 was read as Beta cell apopt 0, CSC inhib -11, Mdm2-MdmX inh -31, Lmaj promast -1, SKKanGAS inh 0 and T cruzi inh -3.
`CCN1CCCC(OC(=O)c2cc(-c3ccccc3Cl)nc3ccccc23)C1` (stereo not given) gave Beta cell apopt 5, CSC inhib 1, Mdm2-MdmX inh -4, Lmaj promast 78*, SKKanGAS inh 7, T cruzi inh 28 and L major 1uM 19.
`CCCc1cc2c(-c3ccccc3)cc(=O)oc2cc1OCc1ccc(C(=O)O)o1` gave Beta cell apopt -13, CSC inhib 24, Mdm2-MdmX inh 4, Lmaj promast -3, SKKanGAS inh inconclusive and T cruzi inh -8.
`O=C(c1ccc2ccccc2c1)N1CCN(c2ccccn2)CC1` gave CSC inhib -9, Mdm2-MdmX inh 4, SKKanGAS inh -2 and T cruzi inh -9.
For S=C(Nc1ccc(Oc2ccc(NC(=S)NC3CCCCC3)cc2)cc1)NC1CCCCC1 the results were Beta cell apopt 12, CSC inhib 7, Mdm2-MdmX inh 22, Lmaj promast 58*, SKKanGAS inh 10, T cruzi inh 35 and L major 1uM 3.
`CC(C)N(CCNC(=O)COc1ccc2oc3c(c2c1)CCCC3)C(C)C` gave Beta cell apopt 1, CSC inhib 8, Mdm2-MdmX inh 25, SKKanGAS inh 2 and T cruzi inh 12.
Screening COc1ccc(/C=N/NC(=O)CSc2nnc(C)n2-c2ccccc2)c(OC)c1OC returned Beta cell apopt 1, CSC inhib 0, Mdm2-MdmX inh -18, Lmaj promast -6 and SKKanGAS inh -3.
CN(CC(=O)Nc1cc(Cl)ccc1C#N)C1CCS(=O)(=O)C1 (stereo not given) was read as Beta cell apopt 3, CSC inhib -6 and Mdm2-MdmX inh 2.
`CCN(CC)CCOC(=O)c1ccc(NC(=S)NC(=O)/C=C/c2ccco2)cc1` gave Beta cell apopt -3, CSC inhib -9, Mdm2-MdmX inh 0, SKKanGAS inh 8 and T cruzi inh 8.
`CCN(CC)CCNC(=O)c1ccc(NC(=O)C2CC(=O)N(CCc3ccc(OC)c(OC)c3)C2)cc1` (stereo not given) gave Beta cell apopt 0 and Mdm2-MdmX inh 17.
For O=C(COC(=O)COc1ccc(Cl)cc1)Nc1ncc(Br)s1 the results were Mdm2-MdmX inh -19.
`CN1CCN(c2nc(N3CCN(c4ccccc4)CC3)ncc2F)CC1` gave Beta cell apopt -1, CSC inhib -10, Mdm2-MdmX inh 20, Lmaj promast 65*, SKKanGAS inh -13, T cruzi inh 57* and L major 1uM -11.
For Fc1ccccc1Sc1ccccc1CNC1=NCCN1 the results were Mdm2-MdmX inh -15, Lmaj promast 99*, SKKanGAS inh -1, T cruzi inh 41 and L major 1uM 5.
COc1ccccc1C1CC(c2c(-c3ccccc3)c3cc(Cl)ccc3[nH]c2=O)=NN1S(C)(=O)=O (stereo not given) was read as Beta cell apopt 18, CSC inhib 10, Mdm2-MdmX inh 37, Lmaj promast 65* and L major 1uM 0.
COc1ccc(NC(=O)c2cccs2)cc1C(=O)N1CCN(c2ccccc2)CC1 was read as Beta cell apopt 4, CSC inhib 8, Mdm2-MdmX inh 35, SKKanGAS inh 8 and T cruzi inh 7.
`Cc1cc(C)c(COCc2cc(/C=N/O)c(C)cc2C)cc1/C=N/O` gave Beta cell apopt -2, CSC inhib 25, Mdm2-MdmX inh -4, Lmaj promast 89*, SKKanGAS inh 3, T cruzi inh 19 and L major 1uM -10.
